Measurements taken from ChEMBL document CHEMBL2163259, “ADME-guided design and synthesis of aryloxanyl pyrazolone derivatives to block mutant superoxide dismutase 1 (SOD1) cytotoxicity and protein aggregation: potential application for the treatment of amyotrophic lateral sclerosis” (J Med Chem, 2012).

Columns and labels:
[1] = target: B2 bradykinin receptor (Homo sapiens) (UniProt P30411); assay: Inhibition of human bradykinin B2 receptor at 10 uM by radioligand displacement assay
Method in brief: (§1)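 LeadProfilingScreen panel of 68 in vitro enzyme and receptor assays. Compound tested at 10 μM in duplicate.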

[2] = AUClast in Sprague-Dawley rat at 1 mg/kg, po; type: ADME, organism-based; set-up: dose 1 mg/kg, route oral, time 0 - last; conditions: plasma
Method in brief: (§2)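 Sprague-Dawley rats given a single 1 mg/kg bolus, intravenous or oral. Plasma PK parameters (AUC, dose-normalised AUC, half-life, clearance, Vss, Cmax, Tmax, oral bioavailability) derived from plasma levels.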

[3] = target: D(3) dopamine receptor (Homo sapiens) (UniProt P35462); assay: Inhibition of human dopamine D3 receptor at 10 uM by radioligand displacement assay
Method in brief: (§3)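 Single concentration of 10 μM, tested in duplicate as part of a contracted panel of 68 in vitro enzyme and receptor assays. The panel covers common adverse CNS, cardiovascular, pulmonary and genotoxic targets.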

[4] = target: Cytochrome P450 2C19 (Homo sapiens, UniProt P33261); assay: Inhibition of CYP2C19; type: ADME
Method in brief: (§4)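 Reversible inhibition of CYP isozymes in human liver microsomes, each isozyme with a single probe substrate. CYP3A4 tested with both testosterone and midazolam. IC50 determined.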

[5] = organism: Rattus norvegicus; assay: Inhibition of rat Rolipram binding site at 10 uM by radioligand displacement assay; method in brief: as §3
[6] = system: Mus musculus; assay: Neuroprotective activity in SOD1 G93A mutant B6SJL mouse ALS model assessed as life extension at 1 mg/kg administered qd for 1 week (reference value: 125.7 +/- 4.9 days); type: functional
[7] = target: Kappa-type opioid receptor (Homo sapiens) (UniProt P41145); assay: Inhibition of human kappa-type opioid receptor at 10 uM by radioligand displacement assay; method in brief: as §3
[8] = target: Endothelin-1 receptor (Homo sapiens) (UniProt P25101); assay: Inhibition of human endothelin ETA at 10 uM by radioligand displacement assay; method in brief: as §3
[9] = Efflux ratio of permeability from basolateral to apical side over apical to basolateral side in human Caco2 cells; type: ADME, cell-based; conditions: Caco-2
[10] = target: Sodium-dependent serotonin transporter (Homo sapiens) (UniProt P31645); assay: Inhibition of human serotonin transporter at 10 uM by radioligand displacement assay; method in brief: as §3
[11] = target: Androgen receptor (Rattus norvegicus) (UniProt P15207); assay: Inhibition of rat testosterone receptor at 10 uM by radioligand displacement assay; method in brief: as §3
[12] = Toxicity in ip dosed wild type mouse administered twice daily; type: organism-based; conditions: in vivo
Method in brief: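 Tolerability was tested in wild-type mice by i.p. injection twice daily. Each injection increased the dose one-fold, up to 75 mg/kg.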

[13] = Half life in human microsomes at 5 uM incubated for 1 hr at 37 degC in presence of NADPH; type: ADME, Microsome; conditions: 1 h, 5 µM
[14] = target: T1, Cytochrome P450 3A4 (Homo sapiens, UniProt P08684); assay: Inhibition of CYP3A4 using midazolam as substrate; type: ADME; method in brief: as §4
[15] = system: Mus musculus; assay: Neuroprotective activity in SOD1 G93A mutant B6SJL mouse ALS model assessed as life extension at 20 mg/kg administered qd for 1 week (reference value: 125.7 +/- 4.9 days); type: functional
[16] = target: Gamma-aminobutyric acid type B receptor subunit 1 (Homo sapiens) (UniProt Q9UBS5); assay: Inhibition of human GABAB1A receptor at 10 uM by radioligand displacement assay; method in brief: as §1
[17] = target: Melatonin receptor type 1A (Homo sapiens) (UniProt P48039); assay: Inhibition of human MT1 receptor at 10 uM by radioligand displacement assay; method in brief: as §1
[18] = organism: Rattus norvegicus; assay: Inhibition of rat GABAA receptor flunitrazepam site at 10 uM by radioligand displacement assay; method in brief: as §3
[19] = target: Adenosine receptor A3 (Homo sapiens) (UniProt P0DMS8); assay: Inhibition of human adenosine A3 receptor at 10 uM by radioligand displacement assay
Method in brief: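 Single concentration of 10 μM, tested in duplicate in a contract panel of 68 in vitro enzyme and receptor binding assays covering common adverse CNS, cardiovascular, pulmonary and genotoxic targets.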

[20] = target: Cytochrome P450 1A2 (Homo sapiens, UniProt P05177); assay: Inhibition of CYP1A2; type: ADME; method in brief: as §4
[21] = target: 5-hydroxytryptamine receptor 1A (Homo sapiens) (UniProt P08908); assay: Inhibition of human 5HT1A receptor at 10 uM by radioligand displacement assay; method in brief: as §1
[22] = Plasma concentration in B6SJL mouse at 300 mg/kg after 6 hrs by mass spectrometry; type: ADME, organism-based; set-up: dose 300 mg/kg
Method in brief: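 Single 300 mg/kg bolus i.p. injection in B6SJL mice; blood and brain collected at 0, 1, 3, 6, 12 and 24 h, flash frozen in liquid nitrogen and stored at -80 °C. Samples analysed by mass spectrometry with ESI ionization in MRM mode.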

[23] = target: Epidermal growth factor receptor (Homo sapiens) (UniProt P00533); assay: Inhibition of human epidermal growth factor receptor at 10 uM by radioligand displacement assay; method in brief: as §3
[24] = target: L-type calcium channel, benzothiazepine site (Rattus norvegicus, UniProt P22002+P27732+Q02485); assay: Inhibition of rat calcium channel L-type, benzothiazepine site at 10 uM by radioligand displacement assay; method in brief: as §3
[25] = organism: Mus musculus; assay: Inhibition of mouse IL-1 at 10 uM by radioligand displacement assay; method in brief: as §3
[26] = system: Rattus norvegicus; assay: Dose normalised AUC in Sprague-Dawley rat at 1 mg/kg, po; type: ADME, organism-based; set-up: dose 1 mg/kg, route oral; conditions: in vivo; method in brief: as §2
[27] = target: Neuropeptide Y receptor type 1 (Homo sapiens) (UniProt P25929); assay: Inhibition of human Neuropeptide Y Y1 receptor at 10 uM by radioligand displacement assay; method in brief: as §1
[28] = target: hERG (Homo sapiens, UniProt Q12809); assay: Inhibition of human ERG expressed in human HEK293 cells at 10 uM by patch clamp assay; type: cell-based; conditions: HEK293 cells that express hERG
Method in brief: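 Cloned hERG potassium channels expressed in HEK293 cells. FASTPatch patch-clamp screen with test compound at 10 μM, two experiments. E-4031 used as positive control. Solubility at test concentration checked by TurboSol; value given as mean % hERG antagonism.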

[29] = target: Pyroglutamylated RF-amide peptide receptor (Homo sapiens) (UniProt Q96P65); assay: Inhibition of human GPR103 receptor at 10 uM by radioligand displacement assay; method in brief: as §1
[30] = target: 5-hydroxytryptamine receptor 3A (Homo sapiens) (UniProt P46098); assay: Inhibition of human 5HT3A receptor at 10 uM by radioligand displacement assay; method in brief: as §1
[31] = target: Beta-1 adrenergic receptor (Homo sapiens) (UniProt P08588); assay: Inhibition of human beta1 adrenergic receptor at 10 uM by radioligand displacement assay; method in brief: as §1
[32] = Half life in Sprague-Dawley rat at 1 mg/kg, iv; type: ADME, organism-based; set-up: dose 1 mg/kg, route intravenous; conditions: in vivo; method in brief: as §2
[33] = Plasma concentration in B6SJL mouse at 300 mg/kg after 3 hrs by mass spectrometry; type: ADME, organism-based; set-up: dose 300 mg/kg
Method in brief: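 B6SJL mice were given a single 300 mg/kg intraperitoneal bolus. Blood and brain were collected at 0, 1, 3, 6, 12 and 24 h, flash-frozen in liquid nitrogen and stored at -80 °C. Samples were analyzed by mass spectrometry with ESI ionization in MRM mode.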

[34] = target: D(1A) dopamine receptor (Homo sapiens) (UniProt P21728); assay: Inhibition of human dopamine D1 receptor at 10 uM by radioligand displacement assay; method in brief: as §1
[35] = target: T1, Cytochrome P450 3A4; assay: Inhibition of CYP3A4 using testosterone as substrate; type: ADME; method in brief: as §4
[36] = Clearance in Sprague-Dawley rat at 1 mg/kg, iv; type: ADME, organism-based; set-up: dose 1 mg/kg, route intravenous; conditions: in vivo; method in brief: as §2

T1 sequence (P08684 whole entry): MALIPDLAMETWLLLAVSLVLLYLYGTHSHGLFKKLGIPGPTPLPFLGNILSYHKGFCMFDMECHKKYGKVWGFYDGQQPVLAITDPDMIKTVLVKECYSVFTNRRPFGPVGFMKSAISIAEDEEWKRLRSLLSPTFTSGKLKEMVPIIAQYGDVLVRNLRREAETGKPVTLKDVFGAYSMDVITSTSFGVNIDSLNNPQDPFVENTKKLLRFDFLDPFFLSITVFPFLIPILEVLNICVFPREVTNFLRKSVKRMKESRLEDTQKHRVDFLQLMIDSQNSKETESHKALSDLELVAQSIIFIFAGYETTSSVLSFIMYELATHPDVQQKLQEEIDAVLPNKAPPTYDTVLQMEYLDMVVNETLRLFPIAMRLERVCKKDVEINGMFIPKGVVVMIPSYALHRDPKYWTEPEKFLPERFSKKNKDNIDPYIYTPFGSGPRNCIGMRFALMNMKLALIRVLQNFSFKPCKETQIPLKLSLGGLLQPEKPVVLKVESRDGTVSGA
Sequence of Sodium-dependent serotonin transporter (Homo sapiens) (P31645 whole entry, looked up): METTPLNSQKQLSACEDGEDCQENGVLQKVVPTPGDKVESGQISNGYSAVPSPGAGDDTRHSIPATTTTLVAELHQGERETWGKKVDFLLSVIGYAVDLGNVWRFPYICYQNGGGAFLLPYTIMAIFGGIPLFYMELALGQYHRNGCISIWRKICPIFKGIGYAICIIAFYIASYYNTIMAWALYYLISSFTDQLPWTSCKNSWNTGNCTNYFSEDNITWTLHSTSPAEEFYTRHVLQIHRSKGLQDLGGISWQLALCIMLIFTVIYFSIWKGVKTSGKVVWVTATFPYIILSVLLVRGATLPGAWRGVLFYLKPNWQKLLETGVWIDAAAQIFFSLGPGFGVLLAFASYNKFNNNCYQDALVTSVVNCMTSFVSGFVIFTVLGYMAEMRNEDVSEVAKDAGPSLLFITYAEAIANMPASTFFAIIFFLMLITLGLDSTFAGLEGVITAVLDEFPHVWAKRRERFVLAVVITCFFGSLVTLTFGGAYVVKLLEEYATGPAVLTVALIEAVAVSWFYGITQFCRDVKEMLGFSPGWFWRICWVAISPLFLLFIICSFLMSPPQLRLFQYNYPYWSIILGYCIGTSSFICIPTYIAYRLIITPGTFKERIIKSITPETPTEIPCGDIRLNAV
Sequence of Endothelin-1 receptor (Homo sapiens) (P25101 whole entry): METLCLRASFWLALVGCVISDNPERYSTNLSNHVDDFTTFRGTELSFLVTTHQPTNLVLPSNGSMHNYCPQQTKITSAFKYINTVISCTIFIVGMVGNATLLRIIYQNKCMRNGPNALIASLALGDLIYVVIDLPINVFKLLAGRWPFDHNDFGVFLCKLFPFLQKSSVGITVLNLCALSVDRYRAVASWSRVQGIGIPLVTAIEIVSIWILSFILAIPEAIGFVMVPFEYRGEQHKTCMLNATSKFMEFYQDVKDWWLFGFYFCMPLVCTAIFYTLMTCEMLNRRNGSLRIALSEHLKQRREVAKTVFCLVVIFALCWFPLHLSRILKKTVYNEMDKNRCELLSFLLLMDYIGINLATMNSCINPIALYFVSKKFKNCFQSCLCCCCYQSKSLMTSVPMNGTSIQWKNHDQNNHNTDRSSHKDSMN
Sequence of hERG (Q12809 whole entry): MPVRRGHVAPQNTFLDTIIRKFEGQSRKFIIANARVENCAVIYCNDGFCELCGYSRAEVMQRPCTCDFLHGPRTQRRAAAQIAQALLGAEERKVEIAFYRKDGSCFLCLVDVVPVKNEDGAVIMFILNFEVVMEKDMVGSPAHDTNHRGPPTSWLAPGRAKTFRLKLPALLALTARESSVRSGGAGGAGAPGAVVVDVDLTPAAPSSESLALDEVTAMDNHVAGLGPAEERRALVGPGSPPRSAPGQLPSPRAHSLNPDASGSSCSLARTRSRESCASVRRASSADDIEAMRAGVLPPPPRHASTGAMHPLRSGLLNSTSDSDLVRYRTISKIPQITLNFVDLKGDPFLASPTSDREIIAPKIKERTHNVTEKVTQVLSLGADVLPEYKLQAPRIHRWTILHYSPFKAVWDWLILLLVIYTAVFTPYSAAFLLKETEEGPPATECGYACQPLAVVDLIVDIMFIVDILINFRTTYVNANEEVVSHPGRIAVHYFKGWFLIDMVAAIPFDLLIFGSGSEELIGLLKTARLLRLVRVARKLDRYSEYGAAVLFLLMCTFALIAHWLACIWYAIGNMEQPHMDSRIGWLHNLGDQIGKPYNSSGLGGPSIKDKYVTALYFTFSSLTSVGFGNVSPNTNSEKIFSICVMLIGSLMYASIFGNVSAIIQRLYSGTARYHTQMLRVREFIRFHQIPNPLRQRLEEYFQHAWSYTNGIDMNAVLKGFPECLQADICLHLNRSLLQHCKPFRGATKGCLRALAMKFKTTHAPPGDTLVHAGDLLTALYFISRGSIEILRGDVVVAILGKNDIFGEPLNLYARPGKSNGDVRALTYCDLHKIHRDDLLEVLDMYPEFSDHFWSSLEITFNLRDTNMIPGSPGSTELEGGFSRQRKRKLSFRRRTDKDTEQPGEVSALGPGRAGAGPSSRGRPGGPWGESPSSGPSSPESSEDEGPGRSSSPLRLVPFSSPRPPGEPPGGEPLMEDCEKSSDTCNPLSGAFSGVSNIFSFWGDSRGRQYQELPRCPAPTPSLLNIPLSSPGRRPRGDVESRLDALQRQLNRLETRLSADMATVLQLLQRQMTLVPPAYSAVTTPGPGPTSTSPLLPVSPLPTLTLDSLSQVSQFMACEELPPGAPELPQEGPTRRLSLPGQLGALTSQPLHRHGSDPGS
Sequence of Melatonin receptor type 1A (Homo sapiens) (P48039 whole entry): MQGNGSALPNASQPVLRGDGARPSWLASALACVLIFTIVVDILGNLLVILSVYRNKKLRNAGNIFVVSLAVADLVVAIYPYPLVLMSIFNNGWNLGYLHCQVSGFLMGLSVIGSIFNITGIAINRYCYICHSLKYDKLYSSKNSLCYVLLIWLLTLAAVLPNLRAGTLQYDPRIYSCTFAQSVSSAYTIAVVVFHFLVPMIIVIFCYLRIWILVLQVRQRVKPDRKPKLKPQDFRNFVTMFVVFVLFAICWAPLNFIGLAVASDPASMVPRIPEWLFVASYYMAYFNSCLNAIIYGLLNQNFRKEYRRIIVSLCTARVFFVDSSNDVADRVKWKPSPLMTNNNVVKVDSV
Sequence of 5-hydroxytryptamine receptor 3A (Homo sapiens) (P46098 whole entry): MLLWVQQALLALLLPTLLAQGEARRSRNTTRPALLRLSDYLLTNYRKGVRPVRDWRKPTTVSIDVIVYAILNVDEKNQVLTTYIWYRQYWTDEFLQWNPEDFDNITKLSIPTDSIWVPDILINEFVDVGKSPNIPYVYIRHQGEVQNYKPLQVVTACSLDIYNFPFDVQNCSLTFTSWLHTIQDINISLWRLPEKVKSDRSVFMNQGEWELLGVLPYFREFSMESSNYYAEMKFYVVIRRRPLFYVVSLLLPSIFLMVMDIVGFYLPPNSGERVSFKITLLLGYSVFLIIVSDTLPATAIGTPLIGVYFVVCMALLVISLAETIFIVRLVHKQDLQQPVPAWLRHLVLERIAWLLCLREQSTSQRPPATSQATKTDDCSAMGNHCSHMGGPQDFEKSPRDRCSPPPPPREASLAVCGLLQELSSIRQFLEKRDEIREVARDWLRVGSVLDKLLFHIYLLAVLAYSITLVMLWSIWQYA
Sequence of Kappa-type opioid receptor (Homo sapiens) (P41145 whole entry): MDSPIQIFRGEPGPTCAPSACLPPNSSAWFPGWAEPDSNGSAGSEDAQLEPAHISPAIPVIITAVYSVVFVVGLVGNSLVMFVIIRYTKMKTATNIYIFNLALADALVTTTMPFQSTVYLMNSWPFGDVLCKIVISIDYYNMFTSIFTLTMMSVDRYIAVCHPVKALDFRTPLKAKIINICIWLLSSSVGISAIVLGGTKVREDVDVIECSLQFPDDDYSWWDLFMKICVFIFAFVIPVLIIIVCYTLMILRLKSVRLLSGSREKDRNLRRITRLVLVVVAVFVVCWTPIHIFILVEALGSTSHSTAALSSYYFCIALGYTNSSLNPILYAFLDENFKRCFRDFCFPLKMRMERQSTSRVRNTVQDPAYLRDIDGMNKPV
Sequence of Beta-1 adrenergic receptor (Homo sapiens) (P08588 whole entry, looked up): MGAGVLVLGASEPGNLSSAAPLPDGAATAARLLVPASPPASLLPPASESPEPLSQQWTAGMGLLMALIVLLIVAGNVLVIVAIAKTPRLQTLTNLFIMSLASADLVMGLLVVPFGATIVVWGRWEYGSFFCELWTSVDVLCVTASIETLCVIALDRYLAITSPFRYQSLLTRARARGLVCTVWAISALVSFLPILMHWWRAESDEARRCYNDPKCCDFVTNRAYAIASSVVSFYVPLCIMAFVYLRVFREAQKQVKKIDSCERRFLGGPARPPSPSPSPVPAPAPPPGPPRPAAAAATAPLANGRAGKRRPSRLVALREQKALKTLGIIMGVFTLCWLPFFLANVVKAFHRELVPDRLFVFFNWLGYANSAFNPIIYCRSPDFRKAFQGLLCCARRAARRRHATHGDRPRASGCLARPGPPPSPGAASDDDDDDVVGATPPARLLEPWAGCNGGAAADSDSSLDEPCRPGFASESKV
Sequence of Cytochrome P450 1A2 (P05177 whole entry): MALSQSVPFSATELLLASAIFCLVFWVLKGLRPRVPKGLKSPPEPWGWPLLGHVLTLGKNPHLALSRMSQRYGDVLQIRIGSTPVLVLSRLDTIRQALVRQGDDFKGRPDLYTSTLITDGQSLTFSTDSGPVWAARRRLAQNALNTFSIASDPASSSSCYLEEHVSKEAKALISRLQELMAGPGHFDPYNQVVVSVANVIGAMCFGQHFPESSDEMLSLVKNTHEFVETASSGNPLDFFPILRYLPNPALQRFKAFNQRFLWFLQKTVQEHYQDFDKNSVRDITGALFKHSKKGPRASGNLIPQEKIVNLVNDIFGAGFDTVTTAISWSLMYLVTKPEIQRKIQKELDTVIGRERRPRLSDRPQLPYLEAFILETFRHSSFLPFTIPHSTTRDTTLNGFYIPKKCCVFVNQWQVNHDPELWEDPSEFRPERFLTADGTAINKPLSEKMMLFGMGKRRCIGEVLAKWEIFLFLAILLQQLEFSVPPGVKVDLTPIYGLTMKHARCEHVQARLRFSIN

O=c1cc(COc2cc(Cl)cc(Cl)c2)[nH][nH]1
inhibition [1]: -10%
AUC(0-t) [2]: 42 ng·h/mL
inhibition [3]: -4%
IC50 [4]: 20 µM
inhibition [5]: -2%
Survival [6]: 129.2 days
inhibition [7]: -9%
inhibition [8]: 3%
efflux ratio [9]: 0.4
inhibition [10]: -6%
inhibition [11]: 3%
MTD [12]: 75 mg/kg
t1/2 [13]: 1.55 h
IC50 [14]: > 50 µM
Survival [15]: 142.5 days
inhibition [16]: -7%
inhibition [17]: 3%
inhibition [18]: 12%
inhibition [19]: 6%
IC50 [20]: > 50 µM
inhibition [21]: -6%
concentration at 6 h [22]: 347 µM
inhibition [23]: 5%
inhibition at 10 µM [24]: -2%
inhibition [25]: 3%
AUC/dose [26]: 50 ng·h/mL/mg/kg
inhibition [27]: -1%
inhibition at 10 µM [28]: 0.6%
inhibition [29]: 3%
inhibition [30]: 7%
inhibition [31]: 1%
half-life [32]: 2.1 h
concentration at 3 h [33]: 342 µM
inhibition [34]: 3%
IC50 [35]: > 50 µM
clearance [36]: 92 mL/min/kg
